Reference: ChEMBL document CHEMBL1148584, “Effect of polyamine homologation on the transport and biological properties of heterocyclic amidines” (J Med Chem, 2006)

Legend:
[1] = Selectivity for uptake in CHO cell line over CHO-MG cell line at 25 uM; format: functional, Cricetulus griseus
How it was run: (§1)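 Ratio of intracellular conjugate level in CHO over CHO-MG cells. Both lines were exposed to conjugate 24 h after seeding at 2 × 10⁵ cells/mL, for 24 h with 2 mM aminoguanidine in the medium. Levels were measured by ion-pair HPLC of perchloric extracts and normalised to protein (nmol/mg).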

L1210 [2] = experiment: Inhibition of cell growth in L1210 cells in the presence of DFMO; format: functional, cell-based; conditions: Mus musculus
How it was run: (§2)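 L1210 cells seeded at 5 × 10⁴ cells/mL with conjugate added at seeding; CHO/CHO-MG plated at 2 × 10³ cells/mL with conjugate added after overnight (24 h). 5 mM DFMO added together with conjugate; medium contains 2 mM aminoguanidine. After 48 h, growth read by MTT formazan absorbance at 540 nm. IC50 is 50% growth inhibition; mean of three determinations.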

L1210 [3] = experiment: Intracellular level of putrescine in L1210 cells in the absence of DFMO at 20 uM; format: functional, cell-based; conditions: Mus musculus
How it was run: (§3)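 L1210 cells in RPMI 1640/10% FCS with 2 mM aminoguanidine, seeded at 4 × 10⁴ cells/mL. Conjugate, with or without 5 mM DFMO, added at seeding; cells cultured 48 h, washed in cold NaCl, and extracted with 0.2 N HClO₄. Conjugate and free putrescine, spermidine and spermine quantified by ion-pair HPLC (UV 254 nm, fluorescence ex 345/em 455 nm); normalised to protein. Student's t-test, p<0.05.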

CHO [4] = experiment: Inhibition of cell growth in CHO cells in the presence of DFMO; format: functional, cell-based; conditions: Cricetulus griseus; how it was run: as §2
L1210 [5] = experiment: Intracellular level of spermine in L1210 cells in the absence of DFMO at 20 uM; format: functional, cell-based; conditions: Mus musculus; how it was run: as §3
CHO-MG [6] = experiment: Inhibition of cell growth in CHO-MG cells in the presence of DFMO; format: functional, cell-based; conditions: Cricetulus griseus; how it was run: as §2
L1210 [7] = experiment: Intracellular level of putrescine in L1210 cells in the presence of DFMO at 20 uM; format: functional, cell-based; conditions: Mus musculus; how it was run: as §3
L1210 [8] = experiment: Intracellular level of spermine in L1210 cells in the presence of DFMO at 20 uM; format: functional, cell-based; conditions: Mus musculus; how it was run: as §3
Phosphodiesterase 1 = Phosphodiesterase 1 (Bos taurus, UniProt Q01061+P14100); experiment: Inhibition of bovine calmodulin-activated cAMP dependent phosphodiesterase; format: protein assay
How it was run: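 Crude bovine heart PDE preparation containing calmodulin and Ca²⁺ (0.2 milliunit). Incubated 20 min at 37 °C with 0.1 mM [8-³H]cAMP and graded drug concentrations in 30 mM Tris-HCl, 3 mM MgSO₄, 0.6 mM AMP. Stopped with ZnSO₄; Ba(OH)₂ precipitated AMP with BaSO₄; supernatant radioactivity counted. IC50 is the concentration giving 50% inhibition.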

L1210 [9] = experiment: Intracellular level of spermidine in L1210 cells in the absence of DFMO at 20 uM; format: functional, cell-based; conditions: Mus musculus; how it was run: as §3
CHO [10] = experiment: Cellular uptake in CHO cells at 25 uM; format: ADME, cell-based, Cricetulus griseus; conditions: chinese hamster
How it was run: (§4)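 CHO (RPMI 1640, 10% FCS, 2 mM aminoguanidine) and CHO-MG (plus L-proline) cells seeded at 2 × 10⁵ cells/mL. Conjugate added 24 h after seeding and cells harvested 24 h later, then washed in cold 0.14 M NaCl and sonicated in 0.2 N HClO₄. Supernatant analysed by ion-pair reversed-phase HPLC (n-octanesulfonate), expressed as nmol/mg protein; mean ± SD of three determinations.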

L1210 [11] = experiment: Intracellular level of spermidine in L1210 cells in the presence of DFMO at 20 uM; format: functional, cell-based; conditions: Mus musculus; how it was run: as §3
CHO-MG [12] = experiment: Cellular uptake in CHO-MG cells at 25 uM; format: ADME, cell-based, Cricetulus griseus; conditions: chinese hamster; how it was run: as §4
L1210 [13] = experiment: Intracellular level of polyamine in L1210 cells in the presence of DFMO at 20 uM; format: functional, cell-based; conditions: Mus musculus; how it was run: as §3
L1210 [14] = experiment: Intracellular level of conjugate in L1210 cells in the absence of DFMO at 20 uM; format: functional, cell-based; conditions: Mus musculus; how it was run: as §3
L1210 [15] = experiment: Intracellular level of spermidine in L1210 cells in the presence of DFMO at 50 uM; format: functional, cell-based; conditions: Mus musculus; how it was run: as §3
L1210 [16] = experiment: Intracellular level of conjugate in L1210 cells in the absence of DFMO at 50 uM; format: functional, cell-based; conditions: Mus musculus; how it was run: as §3
L1210 [17] = experiment: Intracellular level of conjugate in L1210 cells in the presence of DFMO at 50 uM; format: functional, cell-based; conditions: Mus musculus; how it was run: as §3
[18] = Selectivity for uptake CHO cell line over CHO-MG cell line at 50 uM; format: functional, Cricetulus griseus; how it was run: as §1
L1210 [19] = experiment: Intracellular level of spermidine in L1210 cells in the absence of DFMO at 50 uM; format: functional, cell-based; conditions: Mus musculus; how it was run: as §3
CHO [20] = experiment: Cellular uptake in CHO cells at 50 uM; format: ADME, cell-based, Cricetulus griseus; conditions: chinese hamster; how it was run: as §4
L1210 [21] = experiment: Intracellular level of putrescine in L1210 cells in the presence of DFMO at 50 uM; format: functional, cell-based; conditions: Mus musculus; how it was run: as §3
L1210 [22] = experiment: Intracellular level of spermine in L1210 cells in the presence of DFMO at 50 uM; format: functional, cell-based; conditions: Mus musculus; how it was run: as §3
L1210 [23] = experiment: Intracellular level of putrescine in L1210 cells in the absence of DFMO at 50 uM; format: functional, cell-based; conditions: Mus musculus; how it was run: as §3
L1210 [24] = experiment: Intracellular level of spermine in L1210 cells in the absence of DFMO at 50 uM; format: functional, cell-based; conditions: Mus musculus; how it was run: as §3
CHO-MG [25] = experiment: Cellular uptake in CHO-MG cells at 50 uM; format: ADME, cell-based, Cricetulus griseus; conditions: chinese hamster; how it was run: as §4
L1210 [26] = experiment: Intracellular level of spermine in L1210 cells in the presence of DFMO at 25 uM; format: functional, cell-based; conditions: Mus musculus; how it was run: as §3
L1210 [27] = experiment: Intracellular level of conjugate in L1210 cells in the absence of DFMO at 25 uM; format: functional, cell-based; conditions: Mus musculus; how it was run: as §3
L1210 [28] = experiment: Intracellular level of spermine in L1210 cells in the absence of DFMO at 25 uM; format: functional, cell-based; conditions: Mus musculus; how it was run: as §3
L1210 [29] = experiment: Intracellular level of conjugate in L1210 cells in the presence of DFMO at 25 uM; format: functional, cell-based; conditions: Mus musculus; how it was run: as §3
L1210 [30] = experiment: Intracellular level of spermidine in L1210 cells in the presence of DFMO at 25 uM; format: functional, cell-based; conditions: Mus musculus; how it was run: as §3
L1210 [31] = experiment: Intracellular level of putrescine in L1210 cells in the absence of DFMO at 25 uM; format: functional, cell-based; conditions: Mus musculus; how it was run: as §3
L1210 [32] = experiment: Intracellular level of spermidine in L1210 cells in the absence of DFMO at 25 uM; format: functional, cell-based; conditions: Mus musculus; how it was run: as §3
L1210 [33] = experiment: Intracellular level of putrescine in L1210 cells in the presence of DFMO at 25 uM; format: functional, cell-based; conditions: Mus musculus; how it was run: as §3
L1210 [34] = experiment: Intracellular level of spermine in L1210 cells in the presence of DFMO at 10 uM; format: functional, cell-based; conditions: Mus musculus; how it was run: as §3
L1210 [35] = experiment: Intracellular level of spermidine in L1210 cells in the absence of DFMO at 10 uM; format: functional, cell-based; conditions: Mus musculus; how it was run: as §3
L1210 [36] = experiment: Intracellular level of putrescine in L1210 cells in the presence of DFMO at 10 uM; format: functional, cell-based; conditions: Mus musculus; how it was run: as §3
L1210 [37] = experiment: Intracellular level of conjugate in L1210 cells in the absence of DFMO at 10 uM; format: functional, cell-based; conditions: Mus musculus; how it was run: as §3
L1210 [38] = experiment: Intracellular level of putrescine in L1210 cells in the absence of DFMO at 10 uM; format: functional, cell-based; conditions: Mus musculus; how it was run: as §3
L1210 [39] = experiment: Intracellular level of spermidine in L1210 cells in the presence of DFMO at 10 uM; format: functional, cell-based; conditions: Mus musculus; how it was run: as §3
L1210 [40] = experiment: Intracellular level of spermine in L1210 cells in the absence of DFMO at 10 uM; format: functional, cell-based; conditions: Mus musculus; how it was run: as §3
L1210 [41] = experiment: Intracellular level of conjugate in L1210 cells in the presence of DFMO at 10 uM; format: functional, cell-based; conditions: Mus musculus; how it was run: as §3

Row | SMILES | IC50 (L1210 [2]) | IC50 (Phosphodiesterase 1) | Drug uptake (CHO [10]) | Drug uptake (CHO-MG [12]) | Drug uptake (CHO [20]) | Drug uptake (CHO-MG [25]) | Selectivity ratio [1] | Drug uptake (L1210 [3]) | IC50 (CHO [4]) | Drug uptake (L1210 [5]) | IC50 (CHO-MG [6]) | Drug uptake (L1210 [7]) | Drug uptake (L1210 [8]) | Drug uptake (L1210 [9]) | Drug uptake (L1210 [11]) | Drug uptake (L1210 [13]) | Drug uptake (L1210 [14]) | Selectivity ratio [18] | other results
1 | CC1C[C@]2(C)C(NCCCCN)=Nc3ccccc3[C@@H]2N(C)c2ccccc21 (stereo partly drawn) | 54 µM | 116 µM | 3.6 nmol/mg | 3.3 nmol/mg | – | – | 1.1 | 0.85 nmol/mg | 45 µM | 6.3 nmol/mg | 24 µM | 0.7 nmol/mg | 9 nmol/mg | 11 nmol/mg | 0.87 nmol/mg | 8.2 nmol/mg | 13 nmol/mg | – | –
2 | CNc1cccc2c1[C@H](C)C[C@]1(C)C(NCCCNCCCCN)=Nc3ccccc3[C@H]21 | – | 22 µM | – | – | 1.3 nmol/mg | 1.2 nmol/mg | – | – | – | – | > 100 µM | – | – | – | – | – | – | 1 | Drug uptake (L1210 [26]): 8.9 nmol/mg; Drug uptake (L1210 [27]): 1.2 nmol/mg; Drug uptake (L1210 [28]): 11 nmol/mg; Drug uptake (L1210 [29]): 1.3 nmol/mg; Drug uptake (L1210 [30]): 1.5 nmol/mg; Drug uptake (L1210 [31]): 1 nmol/mg; Drug uptake (L1210 [32]): 24 nmol/mg; Drug uptake (L1210 [33]): 0.02 nmol/mg
3 | CN(c1ccccc1)C1c2ccccc2N=C(NCCCNCCCCNCCCN)C1(C)C (stereo not drawn) | 2.3 µM | 8 µM | – | – | 3.3 nmol/mg | 3.2 nmol/mg | – | – | – | – | – | – | – | – | – | – | – | 1 | Drug uptake (L1210 [34]): 7.6 nmol/mg; Drug uptake (L1210 [35]): 16 nmol/mg; Drug uptake (L1210 [36]): 0.02 nmol/mg; Drug uptake (L1210 [37]): 1.8 nmol/mg; Drug uptake (L1210 [38]): 0.41 nmol/mg; Drug uptake (L1210 [39]): 0.6 nmol/mg; Drug uptake (L1210 [40]): 9.5 nmol/mg; Drug uptake (L1210 [41]): 2.6 nmol/mg

Further lines, with some results ahead:

Row | IC50 (L1210 [2]) | IC50 (Phosphodiesterase 1) | Drug uptake (CHO [10]) | Drug uptake (CHO-MG [12]) | Drug uptake (CHO [20]) | Drug uptake (CHO-MG [25]) | SMILES | Selectivity ratio [1] | Drug uptake (L1210 [3]) | IC50 (CHO [4]) | Drug uptake (L1210 [5]) | IC50 (CHO-MG [6]) | Drug uptake (L1210 [7]) | Drug uptake (L1210 [8]) | Drug uptake (L1210 [9]) | Drug uptake (L1210 [11]) | Drug uptake (L1210 [13]) | Drug uptake (L1210 [14]) | Selectivity ratio [18] | other results
4 | – | 373 µM | – | – | 5.3 nmol/mg | 5.9 nmol/mg | CNc1ccc(C2c3ccccc3N=C(NCCCCN)C2(C)C)cc1 (stereo not drawn) | – | – | – | – | – | – | – | – | – | – | – | 0.9 | Drug uptake (L1210 [15]): 1.8 nmol/mg; Drug uptake (L1210 [16]): 0.6 nmol/mg; Drug uptake (L1210 [17]): 0.33 nmol/mg; Drug uptake (L1210 [19]): 20 nmol/mg; Drug uptake (L1210 [21]): 1 nmol/mg; Drug uptake (L1210 [22]): 6.6 nmol/mg; Drug uptake (L1210 [23]): 1.9 nmol/mg; Drug uptake (L1210 [24]): 8.6 nmol/mg
5 | 56 µM | 70 µM | 8.1 nmol/mg | 7.2 nmol/mg | – | – | CNc1cccc2c1[C@H](C)C[C@]1(C)C(NCCCCN)=Nc3ccccc3[C@H]21 | 1.1 | 1.6 nmol/mg | 57 µM | 8.9 nmol/mg | 30 µM | 1 nmol/mg | 10 nmol/mg | 14 nmol/mg | 2.1 nmol/mg | 8.2 nmol/mg | 23 nmol/mg | – | –
